Tests used:
[1] = system: PC3-PIP (PSMA+) vs PC3 (PSMA−) cell containing myocutaneous tissue; test: Ex vivo γ-scintillated biodistribution in mice bearing PC3 and PC3-PIP cells; design: species or system C57BL/6 mice; settings: 2 h after iv injection, γ-scintillation of excised tissue
Procedure, shortened: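 Male C57BL/6 mice, 5–6 weeks old, 20–25 g (n = 6), were given 3 × 10^6 (18 mg) PC3 cells s.c. in the left flank and PC3-PIP cells in the right flank. After 15 min, radiotracer (100 μL, 80 μCi, 25 μM; 2.5 nmol) went i.v. via the tail vein. Mice were killed by cervical dislocation at 2 h. Organs and flank myocutaneous tissue were weighed and γ-counted as %ID per gram, mean ± SEM.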

PC3 (PSMA−) cells = test: FACS flow cytometry nonspecific binding control, PC3 cells
Procedure, shortened: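 PSMA− PC3 cells (luciferase/GFP-expressing) were incubated with 0.1–100 nM test compound for 1 h at 37 °C. Cell-bound fluorescence was read by flow cytometry in the Cy3 channel (488 nm, 22 mW excitation; 620/30 emission filter). Curves were fitted with a two-parameter exponential function. Flow experiments were run in duplicate.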

[2] = Optical properties in 1× PBS; type: physicochemical; settings: pH 7.5
Defluoridation stability = type: in vitro ADME
[3] = system: PC3-PIP (PSMA+) and PC3 (PSMA−) cell containing tissue; test: PET/CT imaging in mice bearing PC3 and PC3-PIP cells; type: in vivo, C57BL/6 mice
Procedure, shortened: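 Male C57BL/6 mice received s.c. 3 × 10^6 (18 mg) PC3 cells in the left flank and PC3-PIP cells in the right flank (n = 6); mice without cells served as controls (n = 5). 15 min later, [18F]-labelled test compound (80 μCi, 2.5 nmol, 100 μL) was given i.v. by tail vein. A 10 min CT then a 15 min PET scan were acquired at 2 and 6 h, shown as maximum intensity projections.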

Activity in PC3-PIP (PSMA+) vs PC3 (PSMA−) containing myocutaneous tissue [1]: 175 fold
Extinction coefficient ([2]; 1 mM PBS): 159 000 M^−1 cm^−1
Quantum yield φ [2]: 0.06
Defluoridation (Defluoridation stability; 7 days room temperature incubation with fetal bovine serum): Less than 1%
Chemical decomposition (defluoridation) (Defluoridation stability; physiological conditions): not observed
Liberation of [18F]-fluoride ion (defluoridation) in vivo [3]: not observed
SMILES: CC1(C)C(/C=C/C=C2\N(CCCCCC(=O)NCCCC[C@H](NC(=O)N[C@H](CCC(=O)O)C(=O)O)C(=O)O)c3ccc(S(=O)(=O)O)cc3C2(C)C)=[N+](CCCCCC(=O)NCCCCn2cc(C[N+](C)(C)C[B-](F)(F)F)nn2)c2ccc(S(=O)(=O)O)cc21 [[^19F]-4, ((((1-(4-(6-(2-((E)-3-((Z)-1-(6-(((S)-5-Carboxy-5-(3-((R)-1,3-dicarboxypropyl)ureido)pentyl)amino)-6-oxohexyl)-3,3-dimethyl-5-sulfoindolin-2-ylidene)prop-1-en-1-yl)-3,3-dimethyl-5-sulfo-3H-indol-1-ium-1-yl)hexanamido)butyl)-1H-1,2,3-triazol-4-yl)methyl)dimethylammonio)methyl) Trifluoroborate]
Nonspecific binding to PC3 (PC3 (PSMA−) cells): not observed

Reference: publication PMC6263152 (Journal of medicinal chemistry, 2018)
